Reference: the M2OR odorant receptor database
Residue numbers refer to the chain shown, from its start.

Key:
Settings in all cases: stereoisomer not certain
OR11H12 (Homo sapiens) = molecular target: T1, OR11H12 (Homo sapiens) (UniProt B2RN74)
T1 sequence (whole entry): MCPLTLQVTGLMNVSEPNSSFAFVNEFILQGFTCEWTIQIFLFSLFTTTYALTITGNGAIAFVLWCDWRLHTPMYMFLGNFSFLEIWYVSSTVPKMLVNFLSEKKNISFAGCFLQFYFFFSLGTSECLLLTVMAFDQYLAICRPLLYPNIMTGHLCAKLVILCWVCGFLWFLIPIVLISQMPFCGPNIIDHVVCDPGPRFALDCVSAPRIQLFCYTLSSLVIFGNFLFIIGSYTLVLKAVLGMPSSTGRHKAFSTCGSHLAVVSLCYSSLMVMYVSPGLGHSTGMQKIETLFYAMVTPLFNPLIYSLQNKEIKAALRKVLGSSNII
Outline: (§1)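 Assay methods differ from source to source, frequently being transient luciferase assays in mammalian cell lines. For each receptor–molecule pair, the label responsive (active) applies when the original authors judged the measured signal statistically different from baseline, and non-responsive (inactive) applies otherwise.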

OR11H2 (Homo sapiens) = molecular target: T2, OR11H2 (Homo sapiens) (UniProt Q8NH07)
T2 sequence (whole entry): T1 sequence (whole entry) with Q7H, T33S, T49I, W68R, C156Y, M181K, R199L, S269P
Outline: as §1

OR11H4 (Homo sapiens) = molecular target: T3, OR11H4 (Homo sapiens) (UniProt Q8NGC9)
T3 sequence (whole entry): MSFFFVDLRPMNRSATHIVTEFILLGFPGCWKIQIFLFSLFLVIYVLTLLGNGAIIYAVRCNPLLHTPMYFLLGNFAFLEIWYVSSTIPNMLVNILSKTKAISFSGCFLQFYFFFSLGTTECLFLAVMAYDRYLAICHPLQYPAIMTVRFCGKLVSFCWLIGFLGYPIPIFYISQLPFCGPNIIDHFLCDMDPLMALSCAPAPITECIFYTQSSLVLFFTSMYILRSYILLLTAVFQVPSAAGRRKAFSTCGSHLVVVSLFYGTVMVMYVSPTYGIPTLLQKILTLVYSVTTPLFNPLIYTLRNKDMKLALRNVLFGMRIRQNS
Outline: as §1

OR11H6 (Homo sapiens) = molecular target: T4, OR11H6 (Homo sapiens) (UniProt Q8NGC7)
T4 sequence (whole entry): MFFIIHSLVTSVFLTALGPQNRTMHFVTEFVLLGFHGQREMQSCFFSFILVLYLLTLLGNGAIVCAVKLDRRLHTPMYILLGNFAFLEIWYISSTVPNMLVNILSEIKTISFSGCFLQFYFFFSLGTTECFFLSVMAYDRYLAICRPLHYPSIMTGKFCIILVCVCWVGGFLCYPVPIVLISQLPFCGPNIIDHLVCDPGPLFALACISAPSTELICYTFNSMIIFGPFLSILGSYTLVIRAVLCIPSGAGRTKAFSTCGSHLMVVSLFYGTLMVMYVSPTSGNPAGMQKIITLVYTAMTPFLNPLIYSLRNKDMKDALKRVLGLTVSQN
Outline: as §1

OR11L1 (Homo sapiens) = molecular target: T5, OR11L1 (Homo sapiens) (UniProt Q8NGX0)
T5 sequence (whole entry): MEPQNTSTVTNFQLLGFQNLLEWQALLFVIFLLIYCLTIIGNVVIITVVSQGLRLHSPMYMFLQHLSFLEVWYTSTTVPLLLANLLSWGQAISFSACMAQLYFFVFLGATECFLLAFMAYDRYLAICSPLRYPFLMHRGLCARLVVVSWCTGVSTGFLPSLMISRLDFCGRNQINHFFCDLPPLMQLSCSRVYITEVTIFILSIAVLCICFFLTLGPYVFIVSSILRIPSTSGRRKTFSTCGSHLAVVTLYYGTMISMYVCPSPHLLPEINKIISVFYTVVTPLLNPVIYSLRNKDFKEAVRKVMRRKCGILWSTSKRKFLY
Outline: as §1

OR12D2 (Homo sapiens) = molecular target: T6, OR12D2 (Homo sapiens) (UniProt P58182)
T6 sequence (whole entry): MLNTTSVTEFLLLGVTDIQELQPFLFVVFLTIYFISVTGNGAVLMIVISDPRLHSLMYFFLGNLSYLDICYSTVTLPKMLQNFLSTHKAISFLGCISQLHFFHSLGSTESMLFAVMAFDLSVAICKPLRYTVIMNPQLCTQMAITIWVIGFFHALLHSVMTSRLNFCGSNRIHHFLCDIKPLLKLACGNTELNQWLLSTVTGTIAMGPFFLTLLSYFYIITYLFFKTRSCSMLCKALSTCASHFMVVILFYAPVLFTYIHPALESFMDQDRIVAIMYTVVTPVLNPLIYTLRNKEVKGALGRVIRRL
Outline: as §1

OR12D3 (Homo sapiens) = molecular target: T7, OR12D3 (Homo sapiens) (UniProt Q9UGF7)
T7 sequence (whole entry): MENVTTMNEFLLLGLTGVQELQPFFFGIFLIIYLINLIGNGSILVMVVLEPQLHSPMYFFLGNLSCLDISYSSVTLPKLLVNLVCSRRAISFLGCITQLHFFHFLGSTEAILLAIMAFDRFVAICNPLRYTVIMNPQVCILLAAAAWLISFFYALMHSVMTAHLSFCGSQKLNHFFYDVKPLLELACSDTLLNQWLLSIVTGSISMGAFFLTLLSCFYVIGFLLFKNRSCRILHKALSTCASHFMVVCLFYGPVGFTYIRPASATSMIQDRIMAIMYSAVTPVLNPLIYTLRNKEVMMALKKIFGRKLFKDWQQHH
Outline: as §1

OR13A1 (Homo sapiens) = molecular target: T8, OR13A1 (Homo sapiens) (UniProt Q8NGR1)
T8 sequence (whole entry): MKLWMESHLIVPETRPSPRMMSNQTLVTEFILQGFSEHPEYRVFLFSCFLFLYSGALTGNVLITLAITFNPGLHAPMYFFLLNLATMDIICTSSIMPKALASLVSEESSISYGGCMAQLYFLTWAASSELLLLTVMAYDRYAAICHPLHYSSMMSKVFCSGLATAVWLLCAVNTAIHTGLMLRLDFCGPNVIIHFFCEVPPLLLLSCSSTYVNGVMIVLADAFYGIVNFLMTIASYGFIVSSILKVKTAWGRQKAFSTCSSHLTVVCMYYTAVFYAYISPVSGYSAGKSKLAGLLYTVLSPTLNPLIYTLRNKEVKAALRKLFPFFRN
Outline: as §1

OR13C2 (Homo sapiens) = molecular target: T9, OR13C2 (Homo sapiens) (UniProt Q8NGS9)
T9 sequence (whole entry): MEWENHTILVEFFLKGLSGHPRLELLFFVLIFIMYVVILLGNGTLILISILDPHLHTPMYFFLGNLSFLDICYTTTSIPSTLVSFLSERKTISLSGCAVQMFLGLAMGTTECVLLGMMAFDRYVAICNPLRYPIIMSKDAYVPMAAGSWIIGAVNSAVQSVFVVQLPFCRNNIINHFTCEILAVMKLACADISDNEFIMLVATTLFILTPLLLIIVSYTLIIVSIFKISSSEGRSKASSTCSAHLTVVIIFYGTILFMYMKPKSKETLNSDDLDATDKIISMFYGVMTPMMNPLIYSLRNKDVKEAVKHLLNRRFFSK
Outline: as §1

OR13C3 (Homo sapiens) = molecular target: T10, OR13C3 (Homo sapiens) (UniProt Q8NGS6)
T10 sequence (whole entry): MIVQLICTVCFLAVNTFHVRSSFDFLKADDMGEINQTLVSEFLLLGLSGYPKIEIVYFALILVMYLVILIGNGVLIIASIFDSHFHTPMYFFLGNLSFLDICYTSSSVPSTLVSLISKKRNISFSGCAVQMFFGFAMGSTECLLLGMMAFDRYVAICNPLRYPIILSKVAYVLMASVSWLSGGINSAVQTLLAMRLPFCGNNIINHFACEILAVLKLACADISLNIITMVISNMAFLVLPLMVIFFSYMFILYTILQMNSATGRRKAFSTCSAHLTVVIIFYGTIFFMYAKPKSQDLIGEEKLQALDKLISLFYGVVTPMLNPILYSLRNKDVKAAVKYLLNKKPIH
Outline: as §1

OR13C4 (Homo sapiens) = molecular target: T11, OR13C4 (Homo sapiens) (UniProt Q8NGS5)
T11 sequence (whole entry): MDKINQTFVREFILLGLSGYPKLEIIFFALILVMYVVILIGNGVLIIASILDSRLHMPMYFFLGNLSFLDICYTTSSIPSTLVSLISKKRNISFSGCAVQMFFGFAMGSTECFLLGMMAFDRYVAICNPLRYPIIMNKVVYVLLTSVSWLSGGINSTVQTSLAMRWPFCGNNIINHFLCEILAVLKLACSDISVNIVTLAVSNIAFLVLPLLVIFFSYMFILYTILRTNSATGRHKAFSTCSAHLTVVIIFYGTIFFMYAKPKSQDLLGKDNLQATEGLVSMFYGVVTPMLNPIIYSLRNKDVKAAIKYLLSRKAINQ
Outline: as §1

OR13C5 (Homo sapiens) = molecular target: T12, OR13C5 (Homo sapiens) (UniProt Q8NGS8)
T12 sequence (whole entry): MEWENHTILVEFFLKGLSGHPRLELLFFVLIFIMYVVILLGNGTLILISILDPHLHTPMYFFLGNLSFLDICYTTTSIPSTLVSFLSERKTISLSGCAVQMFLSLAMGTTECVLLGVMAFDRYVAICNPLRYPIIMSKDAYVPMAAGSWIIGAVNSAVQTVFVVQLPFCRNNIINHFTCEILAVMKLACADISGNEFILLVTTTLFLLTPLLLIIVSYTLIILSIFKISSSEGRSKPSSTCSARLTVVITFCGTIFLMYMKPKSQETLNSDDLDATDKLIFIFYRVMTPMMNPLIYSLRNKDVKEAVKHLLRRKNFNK
Outline: as §1

OR13C8 (Homo sapiens) = molecular target: T13, OR13C8 (Homo sapiens) (UniProt Q8NGS7)
T13 sequence (whole entry): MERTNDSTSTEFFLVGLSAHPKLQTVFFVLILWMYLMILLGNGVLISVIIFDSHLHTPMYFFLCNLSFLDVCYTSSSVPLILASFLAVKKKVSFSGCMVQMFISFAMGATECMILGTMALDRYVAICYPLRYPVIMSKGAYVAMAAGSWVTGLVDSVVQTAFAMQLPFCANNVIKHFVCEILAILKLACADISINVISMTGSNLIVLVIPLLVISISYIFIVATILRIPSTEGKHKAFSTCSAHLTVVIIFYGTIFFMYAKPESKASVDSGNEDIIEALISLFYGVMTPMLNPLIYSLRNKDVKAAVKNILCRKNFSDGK
Outline: as §1

OR13C9 (Homo sapiens) = molecular target: T14, OR13C9 (Homo sapiens) (UniProt Q8NGT0)
T14 sequence (whole entry): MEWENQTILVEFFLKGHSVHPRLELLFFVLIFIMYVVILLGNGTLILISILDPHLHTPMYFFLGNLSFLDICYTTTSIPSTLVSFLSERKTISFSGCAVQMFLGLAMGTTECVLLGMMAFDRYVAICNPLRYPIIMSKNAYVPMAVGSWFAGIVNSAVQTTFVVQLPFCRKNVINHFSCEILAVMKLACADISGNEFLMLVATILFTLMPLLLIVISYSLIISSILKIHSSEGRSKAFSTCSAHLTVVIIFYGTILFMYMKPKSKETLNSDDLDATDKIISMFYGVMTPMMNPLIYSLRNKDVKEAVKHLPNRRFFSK
Outline: as §1

OR13D1 (Homo sapiens) = molecular target: T15, OR13D1 (Homo sapiens) (UniProt Q8NGV5)
T15 sequence (whole entry): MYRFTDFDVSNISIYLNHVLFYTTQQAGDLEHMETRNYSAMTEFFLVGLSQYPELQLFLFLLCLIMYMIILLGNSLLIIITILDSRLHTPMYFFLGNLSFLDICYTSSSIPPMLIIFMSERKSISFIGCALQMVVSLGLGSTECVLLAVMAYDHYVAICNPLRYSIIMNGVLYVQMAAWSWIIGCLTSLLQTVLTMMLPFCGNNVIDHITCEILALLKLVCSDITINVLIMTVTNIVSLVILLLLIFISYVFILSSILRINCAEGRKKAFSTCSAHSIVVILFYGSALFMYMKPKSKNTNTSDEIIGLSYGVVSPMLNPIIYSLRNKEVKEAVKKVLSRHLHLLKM
Outline: as §1

OR13F1 (Homo sapiens) = molecular target: T16, OR13F1 (Homo sapiens) (UniProt Q8NGS4)
T16 sequence (whole entry): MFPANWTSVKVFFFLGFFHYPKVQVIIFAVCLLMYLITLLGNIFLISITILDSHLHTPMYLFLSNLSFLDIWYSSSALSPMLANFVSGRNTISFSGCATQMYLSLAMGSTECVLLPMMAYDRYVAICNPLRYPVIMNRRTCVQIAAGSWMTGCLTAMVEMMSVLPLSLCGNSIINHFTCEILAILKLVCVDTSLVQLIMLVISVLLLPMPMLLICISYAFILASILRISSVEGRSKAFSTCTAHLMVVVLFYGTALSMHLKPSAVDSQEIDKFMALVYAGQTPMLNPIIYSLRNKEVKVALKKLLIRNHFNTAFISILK
Outline: as §1

OR13G1 (Homo sapiens) = molecular target: T17, OR13G1 (Homo sapiens) (UniProt Q8NGZ3)
T17 sequence (whole entry): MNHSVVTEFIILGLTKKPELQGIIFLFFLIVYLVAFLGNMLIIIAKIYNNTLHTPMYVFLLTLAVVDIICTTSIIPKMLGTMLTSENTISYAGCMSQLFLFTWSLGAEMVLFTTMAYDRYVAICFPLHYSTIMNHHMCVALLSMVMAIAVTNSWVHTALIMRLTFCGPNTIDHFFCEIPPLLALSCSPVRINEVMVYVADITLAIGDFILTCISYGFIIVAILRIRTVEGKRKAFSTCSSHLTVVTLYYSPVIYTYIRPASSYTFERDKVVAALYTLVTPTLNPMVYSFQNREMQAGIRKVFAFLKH
Outline: as §1

Measured: odorant receptor agonist call

CCC1OC(C)=C(O)C1=O (stereo not drawn)
inactive: all assays above

CCCCC(S)C(C)CO (stereo not drawn)
not listed: OR11H12 (Homo sapiens)
inactive: all other assays above
